Screening data as filed in PubChem BioAssay.
Diaphorase inh = diaphorase inhibition or chemical oxidation counter-screen; diaphorase resazurin-to-resorufin fluorescence, NADH, 16 min; bacterial (C. kluyveri) enzyme, not human; inhibition, % at 20 µM; hit rate 0.69% among 190,000; AID 1217;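 active = primary screen inhibition at 20 µM above a set limit, cut at about 50% in these data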;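 note: plate controls were DMSO with full reaction for no effect and wells lacking NADH for full effect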
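System: Bacterial diaphorase enzyme (C. kluyveri) | Incubation: 16-min room-temperature incubation before reading | Benchmarks: No-NADH positive control and DMSO neutral control | Measured by: Resorufin fluorescence 544/590 nm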
G6PDH counter-1 = inhibits Leuconostoc G6PDH, flagging false hits in G6PDH-based assays; Purified L. mesenteroides G6PDH, diaphorase/resazurin coupled fluorescence, 45 min; inhibition, % at 5 µM; hit rate 0.12% among 200,000; in the data active = inhibition above about 50%
Tb hexokinase = blocks Trypanosoma brucei hexokinase 1 activity; recombinant TbHK1, G6PDH-coupled NADH A340; inhibition, % at 10 µM; hit rate 0.11% among 220,000;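 active = inhibition of 50% or more in the single-dose primary screen; inactive = inhibition below 50%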
PMI act hi M6P = activators of human phosphomannose isomerase at near-saturating mannose 6-phosphate. activation factor at 20 µM. coupled PMI enzyme assay, resazurin fluorescence, 20 min; hits give high values; 1 = untreated enzyme, 0 = substrate-free blank. hit rate 0.34% among 190,000. P34949. AID 1216;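 active = activation factor of 2 or more at 20 µM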
Target sequence (P34949 whole entry, looked up): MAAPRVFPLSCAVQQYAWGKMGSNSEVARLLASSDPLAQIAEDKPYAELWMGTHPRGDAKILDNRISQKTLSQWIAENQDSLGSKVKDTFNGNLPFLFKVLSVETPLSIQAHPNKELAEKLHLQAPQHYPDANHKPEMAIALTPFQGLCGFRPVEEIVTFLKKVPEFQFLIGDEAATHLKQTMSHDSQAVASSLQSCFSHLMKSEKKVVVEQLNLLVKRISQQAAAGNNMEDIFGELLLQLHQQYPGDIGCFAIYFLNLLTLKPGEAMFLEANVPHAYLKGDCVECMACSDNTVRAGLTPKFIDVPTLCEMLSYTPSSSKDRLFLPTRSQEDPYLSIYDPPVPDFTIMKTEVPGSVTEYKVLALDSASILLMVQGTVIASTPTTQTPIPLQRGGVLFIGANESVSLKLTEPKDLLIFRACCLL
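Test system: Human PMI in coupled enzyme assay | Input: 15 ng/mL PMI | Medium: HEPES-buffered pH 7.4 with magnesium and detergent | Compound: One concentration, 20 µM, in 1% DMSO | Incubation: Enzyme reaction with compound 20 min at room temperature | Detection: Diaphorase-driven resazurin-to-resorufin fluorescence, excitation 544, emission 590 nm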
Diaphorase act = diaphorase activation or chemical reduction counter-screen | Diaphorase/resazurin coupled assay, resorufin fluorescence, 16 min; hits give high values; 1 = vehicle wells, 0 = NADH-free wells | hit rate 0.005% among 190,000 | activation factor at 20 µM;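 active = diaphorase activity raised at least twofold by the compound at 20 µM; inactive = activation factor below 2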
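System – purified diaphorase enzyme from Clostridium kluyveri · Input – enzyme 0.07 U/mL final · Also added – final NADH 0.114 mM, resazurin 0.1 mM · Measured by – fluorescence of resorufin, 544 nm excitation, 590 nm emission · Timing – 16 min enzyme reaction, ambient temperature · Measure – resorufin increase flagging diaphorase activators or reducers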
PMI activator = activators of human phosphomannose isomerase | AID 1214 | P34949 | purified human PMI, coupled resazurin fluorescence, 20 min; hits give high values; 1 = vehicle control, 0 substrate-free wells | hit rate 0.005% among 190,000 | activation factor at 20 µM;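 active = activation factor of 2 or more at 20 µM, relative to plate controls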
G6PDH counter-2 = counter-screen for TbHK1 inhibitors: Leuconostoc G6PDH inhibition | inhibition, % at 10 µM | shares compounds with Tb hexokinase | purified G6PDH, NADH absorbance, 1 h | hit rate 7% among 210 | AID 2516;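 active = at least 50% inhibition in the glucose-6-phosphate dehydrogenase coupled counterscreen; inconclusive = no clear call, values can overlap the other calls; inactive = inhibition below 50%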
TbHK1 rescreen = confirmation of Trypanosoma brucei hexokinase 1 inhibitors. shares compounds with Tb hexokinase. recombinant TbHK1, G6PDH-coupled NADH A340 absorbance. inhibition, % at 10 µM. hit rate 10% among 210. AID 2560;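 active = inhibition of at least 50% in both of the two screening runs; inconclusive = at least 50% in one run, below 50% in the other; inactive = inhibition below 50% in both runs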;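 note: 0% and 100% set by the maximum and minimum signal control wells on each plate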
The depositor's hits bear a star; ? = inconclusive; · = no result given. Shown are actives, neighbours in structure and some others; about 1.1% of the full set was active somewhere.

SMILES	Diaphorase inh	G6PDH counter-1	Tb hexokinase	PMI act hi M6P	Diaphorase act	PMI activator	G6PDH counter-2	TbHK1 rescreen
O=[N+]([O-])c1ccc(Sc2cccc[n+]2[O-])c2nonc12	·	·	-20	·	·	·	·	·
CC(C)CCN(CCC(C)C)C(CO)(CO)CO	32	10	-6	1	0.7	0.9	·	·
c1ccc(-c2nc(C3CCCCC3)no2)cc1	11	4	9	0.9	0.9	0.9	·	·
Cc1ccc(Nc2cc(=O)oc3ccccc23)c(C)c1	8	1	55*	1.1	0.9	1	8	4
O=C(Nc1ccc2c(c1)OCCO2)C1CCCN(S(=O)(=O)c2cccs2)C1 (configuration not stated)	8	13	58*	1	0.9	1.1	-1	-3
COC(=O)c1cc2c(C)c(C)c3ccccn3c-2c1C(=O)OC	12	1	-36	1.1	0.9	1	·	·
NC(=O)C1CCN(C(=O)CN(c2cccc(C(F)(F)F)c2)S(=O)(=O)c2ccccc2)CC1	11	2	52*	1	0.9	0.9	-7	0
O=C1NC(=S)S/C1=C\c1ccc(SCc2ccco2)o1	81*	13	38	0.9	0.2	0.9	·	·
C/C(=C/CCC(C)[C@H]1CC[C@@]2(C)C3=C(CC[C@]12C)[C@@]1(C)CCC(=O)C(C)(C)[C@@H]1CC3)C(=O)O (some centres not stated)	10	15	67*	1	0.9	1	-42	86*
O=C(/C=C/c1ccc(Br)o1)Nc1nccs1	8	3	-15	2*	0.9	1.6	·	·
CCc1cccc(NC(=O)NC2CCCCC2)c1	4	9	60*	0.9	1	0.8	-5	5
CC(=O)NC1=C(NC2CCS(=O)(=O)C2)C(=O)c2ccccc2C1=O (configuration not stated)	39	-12	-2	0.9	0.6	0.7	·	·
CC12CCC(C(=O)N(CSC(=S)N/N=C\c3ccccc3O)C1=O)C2(C)C (configuration not stated)	57*	5	8	1.1	0.4	0.8	·	·
NC(=O)CC1C(=O)N(c2ccc(F)cc2)C(=O)N1NC(=O)CCc1ccccc1 (configuration not stated)	7	12	-1	0.9	0.9	0.9	·	·
COc1ccc(C(=O)N2CCSC2=S)cc1OC	2	5	-6	0.9	1	0.9	·	·
CCOCCCNC(=O)C(NC(=O)c1cnccn1)c1ccc(C)cc1 (configuration not stated)	16	2	55*	1	0.8	0.9	-5	3
Cc1ccc(-c2nnc3ccc(SCC(=O)N4CCc5ccccc54)nn23)cc1	17	-50	-5	0.8	0.8	0.8	·	·
O=C(C1CCCO1)N1CCN(c2ncccn2)CC1 (configuration not stated)	-7	5	56*	1	1.1	1	-9	-4
CCCCn1nnnc1SCC(=O)Nc1ccc(F)cc1	22	8	4	0.9	0.8	1.1	·	·
COc1ccc2c(c1)nc(NCCCO)n2Cc1ccccc1	·	·	-5	·	·	·	·	·
CCC1(C)Cc2c(C#N)c(N)sc(=S)c2CO1 (configuration not stated)	14	14	83*	1.3	0.9	1.3	73*	?
C/C(=C/CCC(C)C1CCC2(C)C3CCC4C(C)(C)C(=O)CCC4(C)C3=CCC12C)C(=O)O (configuration not stated)	·	·	1	·	·	·	·	·
Cc1ccc(C2NC(=NCc3ccccc3)Nc3nc(C)cc(=O)n32)cc1 (configuration not stated)	·	·	0	·	·	·	·	·
COc1ccc(C(=O)Nc2cc(Cl)ccc2C(=O)O)cc1	10	-1	53*	1	0.9	1	-20	65*
S=c1nc(-c2ccccc2)[nH]n1-c1ccccc1	9	2	1	1.1	0.9	1.1	·	·
SMILES	Diaphorase inh	G6PDH counter-1	Tb hexokinase	PMI act hi M6P	Diaphorase act	PMI activator	G6PDH counter-2	TbHK1 rescreen
COc1ccc(-n2nc3cc(C)c(N)c(Br)c3n2)cc1	74*	25	0	0.2	0.3	0.1	·	·
c1ccc(CSc2ccc(-c3cccnc3)nn2)cc1	7	0	-2	0.9	0.9	1	·	·
O=C(Nc1ccc(Br)cc1)Nc1ccccc1Cl	·	·	2	·	·	·	·	·
CS(=O)(=O)n1nc(-c2ccc(Cl)cc2)nc1N	7	16	2	0.9	0.9	0.9	·	·
Cc1cc(C(=O)NC(Cc2ccccc2)C(=O)O)c(C)o1 (configuration not stated)	·	·	7	·	·	·	·	·
O=C(CCC(=O)Nc1ccc(Oc2ccccc2)cc1)NCCO	14	2	50*	1	0.9	1.1	-10	2
CCOc1ccc(NC(N)=O)cc1	9	5	60*	0.9	0.9	0.9	-1	4
Cc1cc(=O)[nH]c(N/N=C/c2c(O)n(-c3ccccc3)c(=O)c3ccccc23)n1	50	24	56*	1.4	0.5	1	-57	-23
O=[N+]([O-])c1cccc(C(=Nc2ccccc2Cl)NO)c1	10	-12	1	0.9	0.9	0.9	·	·
COc1ccc(OC)c(-c2c3c([nH]c(=S)c2C#N)CCCC3)c1	11	3	-6	1.6	0.9	1.7	·	·
CSc1nc(-c2ccco2)nn1S(=O)(=O)c1ccc(C)cc1	58*	2	2	1.1	0.4	1	·	·
O=c1nc2c(O)cccn2c2c1c(=O)[nH]c1ccccc12	75*	-8	56*	0.7	0.3	1	45	70*
CCC(C)Sc1nc2c(c(=O)[nH]c(=O)n2C)n1C (configuration not stated)	10	5	50*	1	0.9	1	0	8
CCOC(=O)c1c(C)c(C(=O)NCc2ccccn2)c(C)n1C	-6	-1	-1	1.1	1.1	1.1	·	·
Cn1c(SCc2ccc(C#N)cc2)nnc1-c1cccc(Cl)c1	9	4	55*	1	0.9	1.1	-12	20
Cc1ccc(C)c2[nH]c(=O)c(C(c3nnnn3CCc3ccccc3)N3CCOCC3)cc12 (configuration not stated)	15	7	-11	1	0.8	1.1	·	·
c1cc(-c2nnc(-c3ccncc3)o2)ccn1	13	11	74*	1	0.9	1	-7	-7
